Shown are actives, neighbours in structure and some others; about 2.1% of the full set was active somewhere.
HTR2A ag: mouse Htr2a agonists via beta-arrestin recruitment, primary screen, cell-based, luminescence. CHO-K1 mHTR2A beta-arrestin complementation; percent of 30 µM serotonin response. activation, % at 7.6 µM. 0.66% of 360,000 active;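 active = activation above a run cutoff, the mean activation of all tested compounds plus 3 SD, cut at about 14% in these data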
EBI2 antag: EBI2 receptor antagonists, beta-arrestin recruitment, primary screen, cell-based, luminescence, 7a,25-OHC stimulation, uHTS | AID 651636, 2012 | 7a,25-OHC stimulated | 0.81% of 360,000 active | inhibition, % at 5 µM | G-protein coupled receptor 183 (Homo sapiens), P32249; in the data active = inhibition above about 38%;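 also: enzyme fragment complementation signal reports receptor beta-arrestin coupling in cells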
APJ antagonist: antagonists of human apelin receptor APJ, primary screen, CHO-K1 cells, beta-arrestin complementation, luminescence; P35414; inhibition, % at 20 µM; 0.32% of 330,000 active;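 active = inhibition above about 40% at 20 µM, limit read from the data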;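 also: cells challenged with 10 nM apelin-13 agonist together with compound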
Target sequence (P35414 whole entry, looked up): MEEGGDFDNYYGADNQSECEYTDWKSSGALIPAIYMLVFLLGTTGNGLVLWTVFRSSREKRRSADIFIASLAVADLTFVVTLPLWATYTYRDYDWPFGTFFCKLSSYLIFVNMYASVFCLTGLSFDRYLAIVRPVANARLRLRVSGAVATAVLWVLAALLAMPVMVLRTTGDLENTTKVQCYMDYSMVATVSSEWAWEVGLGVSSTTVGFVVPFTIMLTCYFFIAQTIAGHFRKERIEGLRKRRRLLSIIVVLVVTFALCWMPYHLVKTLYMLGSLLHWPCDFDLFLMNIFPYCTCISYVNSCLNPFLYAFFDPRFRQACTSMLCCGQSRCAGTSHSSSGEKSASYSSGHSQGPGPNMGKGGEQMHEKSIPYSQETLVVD
APJ agonist: agonists of human apelin receptor APJ, primary screen, CHO-K1 cells, PathHunter beta-arrestin, luminescence | P35414 | 0% DMSO wells, 100% apelin | activation, % at 20 µM | 0.11% of 330,000 active;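 active = activation more than six SD over the plate average, tested at 20 µM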
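Incubation: overnight seeding, 90 min compound at 25 °C, 1 h detection; test system: PathHunter CHO-K1 APJ (AGTRL-1) beta-arrestin reporter cells; amount: 1000 cells/well; doses: one dose, 20 µM compound, 1% DMSO; measured by: beta-gal luminescence; measure: agonist-driven arrestin binding to APJ; benchmarks: negative DMSO alone, positive Apelin-13 at 10 nM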
CXCR6 inh: CXCR6 receptor inhibitors, primary screen, cell-based, beta-arrestin, luminescence, CHO-K1 PathHunter, 1536-well. C-X-C chemokine receptor type 6 (Homo sapiens), O00574. inhibition, % at 20 µM. 0.36% of 360,000 active; in the data active = inhibition above about 34%, passing the limit was not always enough;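 also: antagonist mode with CXCL16 agonist at 10 nM final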
Target sequence (O00574 whole entry, looked up): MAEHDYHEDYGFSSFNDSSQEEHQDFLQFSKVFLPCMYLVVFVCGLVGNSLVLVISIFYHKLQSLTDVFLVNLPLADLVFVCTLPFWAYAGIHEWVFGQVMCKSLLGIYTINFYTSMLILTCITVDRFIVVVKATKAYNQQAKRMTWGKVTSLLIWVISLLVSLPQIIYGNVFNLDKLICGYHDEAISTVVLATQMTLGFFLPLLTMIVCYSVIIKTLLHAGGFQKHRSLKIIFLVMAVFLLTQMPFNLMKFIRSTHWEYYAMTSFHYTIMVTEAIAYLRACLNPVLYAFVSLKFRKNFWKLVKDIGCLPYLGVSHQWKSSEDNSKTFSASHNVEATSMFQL
CCR6 antag: CCR6 receptor antagonists, primary screen, cell-based, CHO-K1, luminescence, beta-arrestin, uHTS; C-C chemokine receptor type 6 (Homo sapiens), P51684; CHO-K1 CCR6 PathHunter beta-arrestin, CCL20-stimulated; AID 493098, 2011; 0.49% of 340,000 active; inhibition, % at 20 µM;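 active = compounds whose inhibition of the agonist-driven luminescence signal at 20 µM reaches about 50%, limit read from the data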;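 also: cells stimulated with CCL20 at 14 nM final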
OPRM1 ag: OPRM1 agonists via beta-arrestin recruitment, confirmation, counter-screen for mouse HTR2A agonist project, cell-based, luminescence, single concentration | U2OS OPRM1 beta-arrestin PathHunter; DMSO 0%, DAMGO 9.3 µM 100% | activation, % at 9.3 µM | shares compounds with HTR2A ag | AID 624380, 2012 | 5.3% of 2,300 active;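 active = mean activation above the mean of DMSO-only wells plus 3 SD, cut at about 0.5% in these data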
HTR2A ag conf: mouse HTR2A agonists, beta-arrestin recruitment, confirmation, cell-based, luminescence, CHO-K1 PathHunter, triplicate; DMSO 0%, 30 µM serotonin 100%; 19% of 2,300 active; AID 624381, 2012; shares compounds with HTR2A ag; activation, % at 7.6 µM;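 active = mean activation across triplicates above the hit threshold derived in the original primary screen, cut at about 15% in these data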
Large screens that a line does not name were inactive (follow-up assays come after a bar, where shown).

CCOC(=O)c1[nH]cnc1C(=O)N1CCN(C(=O)OC(C)(C)C)CC1	HTR2A ag 18.4 | OPRM1 ag inactive | HTR2A ag conf inactive
O=C(CSc1nc2c(cnn2-c2ccc(F)cc2)c(=O)[nH]1)N1CCCc2ccccc21	none
CCOc1ccc(/C=C\c2nc(O)c([N+](=O)[O-])c(=O)[nH]2)cc1OCC	HTR2A ag 14.6 | OPRM1 ag inactive | HTR2A ag conf inactive
O=C(Nc1ccc(S(=O)(=O)N2CCCCC2)cc1)C1CC(=O)N(Cc2ccccc2)C1 (centres undefined)	none
O=C(O)/C=C/C(=O)NCCc1ccccc1	none
COc1ccc(/C(O)=C2/C(=O)C(=O)N(CCCN3CCOCC3)C2c2ccc(C(C)C)cc2)cc1 (centres undefined)	HTR2A ag 15 | OPRM1 ag inactive | HTR2A ag conf inactive
CCOc1ccccc1C=C1CCc2ccccc2C1=O	HTR2A ag 29.5 (no result: APJ antagonist, APJ agonist, CCR6 antag) | OPRM1 ag inactive | HTR2A ag conf inactive
Cn1cnc([N+](=O)[O-])c1NC(C)(C)C	none
COC(=O)CCSc1cc(NCCOC(C)=O)c([N+](=O)[O-])c2nonc12	none
CC(C)OC(=O)NC(Nc1ccccc1C(=O)O)(C(F)(F)F)C(F)(F)F	HTR2A ag 21.9 | OPRM1 ag inactive | HTR2A ag conf inactive
CCCCCN(C(=O)COC(=O)c1ccc(C)cc1)c1c(N)n(CCCC)c(=O)[nH]c1=O	none
CCOC(=O)N1CCC(NC(=O)c2ccc3c(Cl)c4c(nc3c2)CCCC4)CC1	HTR2A ag 17.7 | OPRM1 ag inactive | HTR2A ag conf inactive
COc1ccc(CC(=O)NNS(=O)(=O)c2ccccc2[N+](=O)[O-])cc1	none
COc1cc(/C=N/OCC(=O)NC2CCCCC2)ccc1OCc1ccccc1	none
CCOC(=O)C(C)C1(O)c2ccccc2-c2ncccc21 (centres undefined)	none
CCc1nnc(NC(=O)c2ccncc2)s1	none
Nn1c(SCC(=O)NCCc2ccc(S(N)(=O)=O)cc2)nnc1C1CCCCC1	none
CN(CCOc1ccc(Cl)cc1)C(=O)c1cc(S(=O)(=O)N2CCOCC2)ccc1N1CCCC1	HTR2A ag 19 | OPRM1 ag inactive | HTR2A ag conf inactive
CCC(=O)n1nc(-c2ccco2)nc1N	none
COc1ccc(CN(C)C(=O)c2ccc(NS(=O)(=O)c3ccc(C)c([N+](=O)[O-])c3)cc2)c(OC)c1OC	HTR2A ag 18.5 | OPRM1 ag inactive | HTR2A ag conf inactive
COc1ccc(-c2c(C#N)c(SCc3c(C)noc3C)nc3c2C(=O)CC(C)(C)C3)cc1	HTR2A ag 17.5 | OPRM1 ag inactive | HTR2A ag conf inactive
COCCCN1C(=O)C(=O)/C(=C(/O)c2ccc(S(=O)(=O)N3CCOCC3)cc2)C1c1ccc(C)cc1 (centres undefined)	HTR2A ag 18 | OPRM1 ag inactive | HTR2A ag conf inactive
COc1ccc2cc(C(C)C(=O)O)ccc2c1 (centres undefined)	none
CC(CCc1ccccc1)NC(=O)CN1CCc2ccccc2C1 (centres undefined)	HTR2A ag 25 | OPRM1 ag inactive | HTR2A ag conf 60
CC(=O)c1ccccc1OCC(O)Cn1ccnc1 (centres undefined)	HTR2A ag 20.6 | OPRM1 ag inactive | HTR2A ag conf inactive
CN(Cc1ccccc1)C(=O)c1ccc2sc([C@@H]3O[C@H](CO)[C@H](O)[C@H](O)[C@H]3O)nc2c1	HTR2A ag 21 (no result: APJ antagonist, APJ agonist, CCR6 antag) | OPRM1 ag inactive | HTR2A ag conf inactive
CSc1cccc(NS(=O)(=O)c2cn(C)cn2)c1	HTR2A ag 16.7 | OPRM1 ag inactive | HTR2A ag conf inactive
COC(=O)C(C)Sc1nnc(Cc2cc(=O)[nH]c(=O)[nH]2)n1-c1cc(C)ccc1C (centres undefined)	HTR2A ag 31.4 | OPRM1 ag inactive | HTR2A ag conf inactive
O=C/C=C/c1coc2ccc3ccccc3c2c1=O	none (no result: HTR2A ag, EBI2 antag, CXCR6 inh)
COc1cc(NC(=O)c2cccc(NC3=NC4CS(=O)(=O)CC4S3)c2)cc(OC)c1OC (centres undefined)	none
COc1ccc(-c2cnc3c(NC(C)=O)cc(-c4ccc(C(=O)N5CCOCC5)cc4)cn23)cc1OC	HTR2A ag 14.9 (no result: APJ antagonist, APJ agonist, CCR6 antag) | OPRM1 ag inactive | HTR2A ag conf inactive
Cc1ccc(SCCNC(=O)C(C)C)cc1	HTR2A ag 16.4 | OPRM1 ag inactive | HTR2A ag conf inactive
CCc1ccc(OCCCC(=O)Nc2ccc(S(=O)(=O)Nc3cc(C)nc(C)n3)cc2)cc1	HTR2A ag 15 | OPRM1 ag inactive | HTR2A ag conf inactive
N#C/C(=N/Nc1ccc([N+](=O)[O-])cc1)C(=N)N1CCCCC1	none (no result: APJ antagonist, APJ agonist)
CN([C@@H](Cc1ccc(OS(=O)(=O)c2cccc3cnccc23)cc1)C(=O)N1CCN(c2ccccc2)CC1)S(=O)(=O)c1cccc2cnccc12	HTR2A ag 15 | OPRM1 ag inactive | HTR2A ag conf inactive
CCOc1ccc(N(CC(=O)Nc2ccc(Br)cc2)S(C)(=O)=O)cc1	none
CCOc1ccc(C2CC(c3ccc(CC)cc3)n3nc(N)nc3N2)cc1 (centres undefined)	none
CN1CCN(C(c2ccccc2)c2ccc(Cl)cc2)CC1 (centres undefined)	none
Cc1ccc(NC2CCCN(C(=O)c3snnc3C)C2)cc1C (centres undefined)	none
COc1cc(CNCc2ccccn2)ccc1OCc1ccccc1Cl	none
CCOC(=O)c1cc2cc(OC)ccc2n1C1CCN(CCc2ccccc2)CC1	HTR2A ag 19.6 (no result: APJ antagonist, APJ agonist, CCR6 antag) | OPRM1 ag inactive | HTR2A ag conf inactive
COc1ccc(CN(C)c2ncnc(N)n2)cc1	HTR2A ag 19 | OPRM1 ag inactive | HTR2A ag conf inactive
Cc1ccc(NC(=O)Cn2nnc(C(=O)NCc3ccco3)c2N)cc1	none
COc1ccc(CCNc2ccc(S(N)(=O)=O)cn2)cc1	HTR2A ag 16 | OPRM1 ag inactive | HTR2A ag conf inactive
COc1ccc(/C=N/NC(=O)c2ccc(=O)[nH]n2)cc1OC	none
CC(C)C[C@H]1C(=O)N2CCC[C@H]2[C@]2(O)O[C@](NC(=O)C3C=C4c5cccc6[nH]c(Br)c(c56)C[C@H]4N(C)C3)(C(C)C)C(=O)N12 (some centres undefined)	HTR2A ag 47.6, EBI2 antag 89.5 | OPRM1 ag inactive | HTR2A ag conf 174.3
